{"source": "ChEMBL document CHEMBL1125331", "about": "“6-Hydroxy-3-n-propyl-2,3,4,5-tetrahydro-1H-3-benzazepine and analogs: new centrally acting 5-HT1A receptor agonists” (J Med Chem, 1992)", "key": {"Rattus norvegicus [1]": {"system": "Rattus norvegicus", "assay": "Effect evaluated in vivo on 5-HTP accumulation in limbic system at a dose 12.5 umol/kg (s.c.)", "assay_type": "functional", "in_short": "(§1)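 Male Sprague-Dawley rats (200–300 g) were pretreated with reserpine 5 mg/kg sc 18 h before. Test compound was given sc at 5 mL/kg in neutral solution. 5-HT synthesis rate was indexed by […] 5-HTP accumulation after decarboxylase inhibition with NSD 1015, measured by HPLC-electrochemical detection. Dose-response used 4–6 dose levels, n = 4.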"}, "Rattus norvegicus [2]": {"system": "Rattus norvegicus", "assay": "Effect evaluated in vivo on 5-HTP accumulation in NE-rich hemispheres at a 12.5 dose uM/kg(sc)", "assay_type": "functional", "in_short": "(§2)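 Male Sprague-Dawley rats (200–300 g) were pretreated with reserpine 5 mg/kg sc 18 h beforehand. Test drug was given at neutral pH, 5 mL/kg. Aromatic amino acid decarboxylase was blocked with NSD 1015. 5-HTP in the dissected brain region was assayed by HPLC with electrochemical detection.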"}, "Rattus norvegicus [3]": {"system": "Rattus norvegicus", "assay": "Effect evaluated in vivo on NE synthesis in NE-rich hemispheres at a 0.78 dose uM/kg(sc)", "assay_type": "functional", "in_short": "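Rats pretreated with reserpine 5 mg/kg sc 18 h before received test compound sc at 5 mL/kg in neutral solution. After decarboxylase inhibition with NSD 1015, dopa accumulation in hemispheres (mainly cortex) was measured by HPLC-electrochemical detection as an index of NE synthesis. Dose-response used 4–6 dose levels, n = 4.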"}, "Rattus norvegicus [4]": {"system": "Rattus norvegicus", "assay": "Effect evaluated in vivo on 5-HTP accumulation in limbic system at a dose 3.1 umol/kg (s.c.)", "assay_type": "functional", "in_short": "as §1"}, "Rattus norvegicus [5]": {"system": "Rattus norvegicus", "assay": "Effect evaluated in vivo on 5-HTP accumulation in limbic system at a dose 25 umol/kg (p.o.)", "assay_type": "functional", "in_short": "(§3)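 Oral dosing in male Sprague-Dawley rats (200–300 g) pretreated with reserpine 5 mg/kg sc 18 h before. After decarboxylase inhibition with NSD 1015, brain 5-HTP or dopa accumulation (HPLC-electrochemical detection) indexed 5-HT synthesis, DA synthesis (limbic) or NE synthesis (hemispheres, mainly cortex).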"}, "Rattus norvegicus [6]": {"system": "Rattus norvegicus", "assay": "Effect evaluated in vivo on 5-HTP accumulation in corpus striatum after perioral administration", "assay_type": "functional", "in_short": "as §2"}, "Rattus norvegicus [7]": {"system": "Rattus norvegicus", "assay": "Effect evaluated in vivo on 5-HTP accumulation in corpus striatum at a dose 1.56 umol/kg (p.o.)", "assay_type": "functional", "in_short": "as §2"}, "Rattus norvegicus [8]": {"system": "Rattus norvegicus", "assay": "Effect evaluated in vivo on 5-HTP accumulation in limbic system at a dose 100 umol/kg (p.o.)", "assay_type": "functional", "in_short": "as §3"}, "Rattus norvegicus [9]": {"system": "Rattus norvegicus", "assay": "Effect evaluated in vivo on 5-HTP accumulation in limbic system at a dose 50 umol/kg (s.c.)", "assay_type": "functional", "in_short": "as §1"}, "Rattus norvegicus [10]": {"system": "Rattus norvegicus", "assay": "Effect evaluated in vivo on 5-HTP accumulation in corpus striatum at a dose 6.25 umol/kg (p.o.)", "assay_type": "functional", "in_short": "as §2"}, "Rattus norvegicus [11]": {"system": "Rattus norvegicus", "assay": "Effect evaluated in vivo on 5-HTP accumulation in NE-rich hemispheres at a 25 dose uM/kg(po)", "assay_type": "functional", "in_short": "as §2"}, "Rattus norvegicus [12]": {"system": "Rattus norvegicus", "assay": "Effect evaluated in vivo on 5-HTP accumulation in NE-rich hemispheres at a 100 dose uM/kg(po)", "assay_type": "functional", "in_short": "as §2"}, "Rattus norvegicus [13]": {"system": "Rattus norvegicus", "assay": "Effect evaluated in vivo on 5-HTP accumulation in NE-rich hemispheres at a 3.1 dose uM/kg(sc)", "assay_type": "functional", "in_short": "as §2"}, "D(2) dopamine receptor": {"molecular_target": "D(2) dopamine receptor (Rattus norvegicus, UniProt P61169)", "sequence (P61169 whole entry)": "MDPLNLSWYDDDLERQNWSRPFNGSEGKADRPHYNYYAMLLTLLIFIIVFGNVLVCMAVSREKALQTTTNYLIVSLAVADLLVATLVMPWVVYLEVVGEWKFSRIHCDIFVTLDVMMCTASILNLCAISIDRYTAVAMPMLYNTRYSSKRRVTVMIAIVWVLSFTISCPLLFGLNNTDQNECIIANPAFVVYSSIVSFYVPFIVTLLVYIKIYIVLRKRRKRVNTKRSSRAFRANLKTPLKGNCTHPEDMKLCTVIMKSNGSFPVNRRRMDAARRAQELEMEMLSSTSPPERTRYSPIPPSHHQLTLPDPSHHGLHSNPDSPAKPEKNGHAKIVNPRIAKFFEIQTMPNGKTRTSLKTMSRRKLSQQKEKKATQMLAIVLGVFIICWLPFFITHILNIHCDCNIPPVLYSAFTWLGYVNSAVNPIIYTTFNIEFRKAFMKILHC", "assay": "Inhibitory activity against Dopamine receptor D2 in rats using [3H]spiperone as radioligand", "in_short": "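Rat striatal membranes in 50 mM potassium phosphate buffer pH 7.4 were incubated with 0.5 nM [3H]spiperone for 10 min at 37 °C. Specific binding was defined with 10 μM 6,7-ADTN.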"}, "Rattus norvegicus [14]": {"system": "Rattus norvegicus", "assay": "Effect evaluated in vivo on NE synthesis in NE-rich hemispheres after perioral administration", "assay_type": "functional", "in_short": "as §3"}, "Rattus norvegicus [15]": {"system": "Rattus norvegicus", "assay": "Effect evaluated in vivo on 5-HTP accumulation in corpus striatum at a dose 0.78 umol/kg (s.c.)", "assay_type": "functional", "in_short": "as §2"}, "Rattus norvegicus [16]": {"system": "Rattus norvegicus", "assay": "The compound was tested in vivo for locomotor activity in rats at 50 umol/kg after subcutaneous administration", "assay_type": "functional", "in_short": "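Male Sprague-Dawley rats received reserpine 5 mg/kg sc in the neck 18 h before testing. Test compound was given sc in the neck (n = 4). Rats were placed singly in photocell motility meters immediately after dosing, and counts were accumulated over 30 min (tests 9 a.m.–1 p.m.). Gross behaviour, including 5-HT syndrome, was observed throughout.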"}, "Rattus norvegicus [17]": {"system": "Rattus norvegicus", "assay": "Effect evaluated in vivo on 5-HTP accumulation in NE-rich hemispheres at a 50 dose uM/kg(sc)", "assay_type": "functional", "in_short": "as §2"}, "Rattus norvegicus [18]": {"system": "Rattus norvegicus", "assay": "Effect evaluated in vivo on 5-HTP accumulation in limbic system at a dose 0.78 umol/kg (s.c.)", "assay_type": "functional", "in_short": "as §2"}, "Rattus norvegicus [19]": {"system": "Rattus norvegicus", "assay": "Effect evaluated in vivo on 5-HTP accumulation in corpus striatum after subcutaneous administration", "assay_type": "functional", "settings": "sc", "in_short": "as §2"}, "Rattus norvegicus [20]": {"system": "Rattus norvegicus", "assay": "Effect evaluated in vivo on 5-HTP accumulation in corpus striatum at a dose 100 umol/kg (p.o.)", "assay_type": "functional", "in_short": "as §2"}, "Rattus norvegicus [21]": {"system": "Rattus norvegicus", "assay": "Effect evaluated in vivo on 5-HTP accumulation in corpus striatum at a dose 3.1 umol/kg (s.c.)", "assay_type": "functional", "in_short": "as §2"}, "[22]": {"molecular_target": "T1, 5-hydroxytryptamine receptor 1A (Rattus norvegicus, UniProt P19327)", "T1 sequence (P19327 whole entry)": "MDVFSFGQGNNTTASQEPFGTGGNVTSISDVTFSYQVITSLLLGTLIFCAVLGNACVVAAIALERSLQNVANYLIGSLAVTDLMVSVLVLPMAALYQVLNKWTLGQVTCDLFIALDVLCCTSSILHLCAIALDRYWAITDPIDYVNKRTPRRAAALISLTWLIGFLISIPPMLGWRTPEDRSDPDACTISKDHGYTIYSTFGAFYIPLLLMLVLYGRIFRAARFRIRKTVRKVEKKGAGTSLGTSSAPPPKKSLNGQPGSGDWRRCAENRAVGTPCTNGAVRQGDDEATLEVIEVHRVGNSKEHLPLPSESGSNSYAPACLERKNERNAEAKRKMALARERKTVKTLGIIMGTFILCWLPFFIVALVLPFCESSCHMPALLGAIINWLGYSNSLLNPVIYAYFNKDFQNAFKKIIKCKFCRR", "assay": "Inhibitory activity against 5-hydroxytryptamine 1A receptor in rats, using [3H]8-OH-DPAT as radioligand", "in_short": "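Rat whole-brain membranes (minus brainstem and cerebellum) in 50 mM Tris pH 8.0 with 120 mM NaCl, 4 mM CaCl2, 4 mM MgCl2 and 10 μM pargyline. Rapid filtration, then scintillation counting. Nonspecific binding defined with 10 μM 5-HT. IC50 by semi-log plot and linear regression.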"}, "Rattus norvegicus [23]": {"system": "Rattus norvegicus", "assay": "Effect evaluated in vivo on 5-HTP accumulation in limbic system at a dose 1.56 umol/kg (p.o.)", "assay_type": "functional", "in_short": "as §3"}, "Rattus norvegicus [24]": {"system": "Rattus norvegicus", "assay": "Effect evaluated in vivo on 5-HTP accumulation in limbic system after subcutaneous administration", "assay_type": "functional", "settings": "sc", "in_short": "as §2"}, "Rattus norvegicus [25]": {"system": "Rattus norvegicus", "assay": "Effect evaluated in vivo on 5-HTP accumulation in limbic system after perioral administration", "assay_type": "functional", "in_short": "as §2"}, "Rattus norvegicus [26]": {"system": "Rattus norvegicus", "assay": "Effect evaluated in vivo on 5-HTP accumulation in NE-rich hemispheres at a 6.25d ose uM/kg(po)", "assay_type": "functional", "in_short": "as §2"}, "Rattus norvegicus [27]": {"system": "Rattus norvegicus", "assay": "Effect evaluated in vivo on 5-HTP accumulation in NE-rich hemispheres after subcutaneous administration", "assay_type": "functional", "settings": "sc", "in_short": "as §2"}, "Rattus norvegicus [28]": {"system": "Rattus norvegicus", "assay": "Effect evaluated in vivo on 5-HTP accumulation in corpus striatum at a dose 12.5 umol/kg (s.c.)", "assay_type": "functional", "in_short": "as §2"}, "Rattus norvegicus [29]": {"system": "Rattus norvegicus", "assay": "Effect evaluated in vivo on 5-HTP accumulation in limbic system at a dose 6.25 umol/kg (p.o.)", "assay_type": "functional", "in_short": "as §3"}, "Rattus norvegicus [30]": {"system": "Rattus norvegicus", "assay": "Effect evaluated in vivo on 5-HTP accumulation in corpus striatum at a dose 50 umol/kg (s.c.)", "assay_type": "functional", "in_short": "as §2"}, "Rattus norvegicus [31]": {"system": "Rattus norvegicus", "assay": "Effect evaluated in vivo on 5-HTP accumulation in NE-rich hemispheres at a 1.56 dose uM/kg(po)", "assay_type": "functional", "in_short": "as §2"}, "Rattus norvegicus [32]": {"system": "Rattus norvegicus", "assay": "Effect evaluated in vivo on 5-HTP accumulation in corpus striatum at a dose 25 umol/kg (p.o.)", "assay_type": "functional", "in_short": "as §2"}}}
{"smiles": "CCCN1CCc2cccc(OC)c2CC1", "values": [{"measurement": "Control", "setting": "Rattus norvegicus [1]", "value": 42, "unit": "%"}, {"measurement": "Control", "setting": "Rattus norvegicus [2]", "value": 48, "unit": "%"}, {"measurement": "Control", "setting": "Rattus norvegicus [3]", "value": 92, "unit": "%"}, {"measurement": "Control", "setting": "Rattus norvegicus [4]", "value": 48, "unit": "%"}, {"measurement": "Control", "setting": "Rattus norvegicus [5]", "value": 58, "unit": "%"}, {"measurement": "ED50", "setting": "Rattus norvegicus [6]", "value": 10, "unit": "µmol/kg"}, {"measurement": "Control", "setting": "Rattus norvegicus [7]", "value": 97, "unit": "%"}, {"measurement": "Control", "setting": "Rattus norvegicus [8]", "value": 47, "unit": "%"}, {"measurement": "Control", "setting": "Rattus norvegicus [9]", "value": 61, "unit": "%"}, {"measurement": "Control", "setting": "Rattus norvegicus [10]", "value": 79, "unit": "%"}, {"measurement": "Control", "setting": "Rattus norvegicus [11]", "value": 58, "unit": "%"}, {"measurement": "Control", "setting": "Rattus norvegicus [12]", "value": 53, "unit": "%"}, {"measurement": "Control", "setting": "Rattus norvegicus [13]", "value": 47, "unit": "%"}, {"measurement": "IC50", "setting": "D(2) dopamine receptor", "value": 3.6, "unit": "µM"}, {"measurement": "ED50", "setting": "Rattus norvegicus [14]", "value": 13, "unit": "µmol/kg"}, {"measurement": "Control", "setting": "Rattus norvegicus [15]", "value": 74, "unit": "%"}, {"measurement": "Locomotor activity", "setting": "Rattus norvegicus [16]", "value": 197}, {"measurement": "Control", "setting": "Rattus norvegicus [17]", "value": 58, "unit": "%"}, {"measurement": "Control", "setting": "Rattus norvegicus [18]", "value": 99, "unit": "%"}, {"measurement": "ED50", "setting": "Rattus norvegicus [19]", "value": 1, "unit": "µmol/kg"}, {"measurement": "Control", "setting": "Rattus norvegicus [20]", "value": 56, "unit": "%"}, {"measurement": "Control", "setting": "Rattus norvegicus [21]", "value": 53, "unit": "%"}, {"measurement": "IC50", "setting": "[22]", "value": 0.063, "unit": "µM"}, {"measurement": "Control", "setting": "Rattus norvegicus [23]", "value": 99, "unit": "%"}, {"measurement": "ED50", "setting": "Rattus norvegicus [24]", "value": 1.5, "unit": "µmol/kg"}, {"measurement": "ED50", "setting": "Rattus norvegicus [25]", "value": 7, "unit": "µmol/kg"}, {"measurement": "Control", "setting": "Rattus norvegicus [26]", "value": 84, "unit": "%"}, {"measurement": "ED50", "setting": "Rattus norvegicus [27]", "value": 1.5, "unit": "µmol/kg"}, {"measurement": "Control", "setting": "Rattus norvegicus [28]", "value": 48, "unit": "%"}, {"measurement": "Control", "setting": "Rattus norvegicus [29]", "value": 77, "unit": "%"}, {"measurement": "Control", "setting": "Rattus norvegicus [30]", "value": 63, "unit": "%"}, {"measurement": "Control", "setting": "Rattus norvegicus [31]", "value": 101, "unit": "%"}, {"measurement": "Control", "setting": "Rattus norvegicus [32]", "value": 65, "unit": "%"}]}
